We go through 16 molecules from ChEMBL document CHEMBL4732225, “Identification of a new class of HBV capsid assembly modulator” (Bioorg Med Chem Lett, 2021).

The nature of data set [1]: Metabolic stability in human microsomes assessed as intrinsic clearance. Type of data set: ADME, Microsome.
Data set [2] in a line: Plasma clearance in Sprague-Dawley rat at 5 mg/kg, po or 1.25 mg/kg, iv. Format: ADME, organism-based. In short, it runs like this:
(§1)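 Sprague-Dawley rats, n = 3. Oral dose 5 mg/kg in 70% PEG400 vehicle; IV dose 1.25 mg/kg in saline vehicle.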

The nature of data set [3]: Volume of distribution at steady state in Sprague-Dawley rat at 5 mg/kg, po or 1.25 mg/kg, iv. Type of data set: ADME, organism-based. The following applies: in vivo, read-out: Vdss. The essentials: as §1
The nature of data set [4]: Half life in Sprague-Dawley rat at 5 mg/kg, po or 1.25 mg/kg, iv. Format: ADME, organism-based. The following applies: in vivo. In short, it runs like this:
as §1

Data set [5] can be described thus: Cmax in Sprague-Dawley rat at 5 mg/kg, po. Format: ADME, organism-based. Also on record: route oral, dose 5 mg/kg. The following applies: in vivo. In short, it runs like this: as §1
A short description of data set [6]: Tmax in Sprague-Dawley rat at 5 mg/kg, po. The following applies: in vivo. Format: ADME, organism-based. In short, it runs like this:
as §1

Data set [7] in a line: AUC (0 to infinity) in Sprague-Dawley rat at 5 mg/kg, po. Type of data set: ADME, organism-based. Set-up: time infinity, route oral, dose 5 mg/kg. The following applies: in vivo. The essentials:
as §1

Data set [8] can be described thus: Oral bioavailability in Sprague-Dawley rat at 5 mg/kg. The following applies: in vivo. Type of data set: ADME, organism-based. The essentials: as §1
Data set [9] can be described thus: Ratio of drug level in liver to plasma in Sprague-Dawley rat at 5 mg/kg, po or 1.25 mg/kg, iv. Type of data set: ADME, organism-based. The following applies: liver and plasma. In short, it runs like this: as §1
A short description of data set [10]: Volume of distribution at steady state in Beagle dog at […], po or 1 mg/kg, iv. Format: ADME, organism-based, Canis lupus familiaris. The following applies: in vivo, dose 2.5 mg/kg, read-out: Vdss.
Data set [11] is described as follows: Half life in Beagle dog at […], po or 1 mg/kg, iv. Type of data set: ADME, organism-based, Canis lupus familiaris. The following applies: in vivo, dose 2.5 mg/kg.
A short description of data set [12]: Cmax in Beagle dog at […], po. Type of data set: ADME, organism-based, Canis lupus familiaris. Also on record: route oral, dose 2.5 mg/kg. The following applies: in vivo.
The nature of data set [13]: Tmax in Beagle dog at […], po. Type of data set: ADME, organism-based, Canis lupus familiaris. The following applies: in vivo, dose 2.5 mg/kg.
Data set [14] in a line: AUC (0 to infinity) in Beagle dog at […], po. Type of data set: ADME, organism-based, Canis lupus familiaris. Also on record: route oral, time infinity, dose 2.5 mg/kg. The following applies: in vivo.
Data set [15] can be described thus: Oral bioavailability in Beagle dog at […]. Type of data set: ADME, organism-based, Canis lupus familiaris. The following applies: in vivo, dose 2.5 mg/kg.

Turning to `C[C@H]1Cc2[nH]nc(-c3cscn3)c2CN1C(=O)Nc1ccc(F)c(Br)c1`, the CLint scaled in data set [1] came out at 24 mL/min/kg. The same measure, in the same setting: then `C[C@H]1Cc2[nH]nc(-c3cccs3)c2CN1C(=O)Nc1cccc(Cl)c1`, with 17 mL/min/kg. With `C[C@H]1Cc2[nH]nc(-c3cscn3)c2CN1C(=O)Nc1ccc(F)c(C#N)c1`, the intrinsic clearance (CLint scaled) in data set [1] amounted to 13 mL/min/kg. In [2], the clearance was found to be 30.7 mL/min/kg. The Vd in [3] was 2.97 L/kg; in [10] it was 3 L/kg. In addition, the half-life in [4] is 2.28 h; in data set [11], 2.17 h. The highest concentration (Cmax) in [5] came out at 73 ng/mL; in data set [12], 472 ng/mL. For the same molecule, the time to peak (Tmax) in data set [6] was 6 h; in data set [13] it was 1 h. Further, the AUC(0-inf) in [7] was 1030 ng·h/mL. The bioavailability in data set [8] is 38%. The partition ratio (Kp) in [9] was 17. The AUC in [14] was 1620 ng·h/mL. Further, in [15], the F was 73%. As to `CC[C@H]1Cc2[nH]nc(-c3ccccc3)c2CN1C(=O)Nc1cccc(Cl)c1`, the intrinsic clearance (CLint scaled) in [1] was 22 mL/min/kg. In the case of `O=C(Nc1cccc(Cl)c1)N1CCc2[nH]nc(-c3nccs3)c2C1`, the CLint scaled in data set [1] was 53 mL/min/kg. For the molecule `C[C@H]1Cc2[nH]nc(-c3cscn3)c2CN1C(=O)Nc1cccc(Cl)c1`, in data set [1], the CLint scaled came to 20 mL/min/kg.

Take `C[C@H]1Cc2[nH]nc(-c3cscn3)c2CN1C(=O)Nc1ccc(F)c(Cl)c1`: the intrinsic clearance (CLint scaled) in data set [1] worked out at 21 mL/min/kg.

For `O=C(Nc1cccc(Cl)c1)N1CCc2[nH]nc(-c3cccs3)c2C1`, the CLint scaled in data set [1] came to 356 mL/min/kg. Take `C[C@@H]1Cc2[nH]nc(-c3ccccc3)c2CN1C(=O)Nc1cccc(Cl)c1`: the intrinsic clearance (CLint scaled) in data set [1] amounted to 43 mL/min/kg. Still for that read-out and setting: with `O=C(Nc1cccc(Cl)c1)N1CCc2[nH]nc(-c3cscn3)c2C1` the figure was 33 mL/min/kg. Consider `C[C@H]1Cc2[nH]nc(-c3cscn3)c2CN1C(=O)Nc1ccnc(Br)c1F`, for which the intrinsic clearance (CLint scaled) in [1] was determined as 12 mL/min/kg. The same measure, in the same setting: then `Cc1cc(NC(=O)N2Cc3c(-c4cscn4)n[nH]c3C[C@@H]2C)ccc1F`, with 14 mL/min/kg. On the same count and under the same terms, with `O=C(Nc1cccc(Cl)c1)N1CCc2[nH]nc(-c3ccsc3)c2C1` the figure was 160 mL/min/kg.

As to `C[C@H]1Cc2[nH]nc(-c3ccccc3)c2CN1C(=O)Nc1cccc(Cl)c1`, the CLint scaled in [1] amounted to 15 mL/min/kg. Still for that read-out and setting: then `C[C@H]1Cc2c(c(-c3cccs3)nn2C)CN1C(=O)Nc1cccc(Cl)c1`, with 146 mL/min/kg; and `O=C(Nc1cccc(Cl)c1)N1CCc2[nH]nc(-c3cocn3)c2C1`, with 50 mL/min/kg.

As usually defined, the CLint scaled is the rate of metabolic loss divided by the concentration. For orientation: half-life means the time in which the quantity being followed falls by half. The low end stands for rapid decline, the high end for slow decline. What is called Cmax is the maximum level reached in the sampled fluid or tissue. One may read the Tmax as the time at which the peak concentration occurs. Usually AUC(0-inf) stands for total exposure, with the tail of the curve extrapolated. The low end stands for less exposure, the high end for more exposure. By bioavailability is commonly meant dose-corrected exposure relative to a reference, in per cent. High values mean good availability, low ones poor availability. Broadly, the Kp is the ratio of the level in a tissue or fluid to that in plasma or blood. As usually defined, the AUC is the area under the concentration-time curve, a measure of exposure.
